Experimental data: ChEMBL document CHEMBL4152188, “Design, synthesis and biological evaluation of C(4) substituted monobactams as antibacterial agents against multidrug-resistant Gram-negative bacteria” (Eur J Med Chem, 2018)

Tests used:
Type in all cases: functional
Escherichia coli [1] = assay: Antibacterial activity against extended-spectrum beta-lactamase producing Escherichia coli isolate 212648 after 18 hrs by CLSI broth microdilution method; conditions: isolate 212648, 18 h
Escherichia coli [2] = assay: Antibacterial activity against Escherichia coli isolate 210737 after 18 hrs by CLSI broth microdilution method; conditions: isolate 210737, 18 h
Escherichia coli [3] = assay: Antibacterial activity against extended-spectrum beta-lactamase producing Escherichia coli isolate 208687 after 18 hrs by CLSI broth microdilution method; conditions: isolate 208687, 18 h
Escherichia coli [4] = assay: Antibacterial activity against extended-spectrum beta-lactamase producing Escherichia coli isolate 208687 after 18 hrs in presence of BPL by CLSI broth microdilution method; conditions: isolate 208687, 18 h
In short: (§1)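 CLSI broth microdilution against clinical isolates (ESBL E. coli, KPC-2 MDR K. pneumoniae, IMP-4 MDR P. aeruginosa; five per species). Iron limitation: Mueller-Hinton broth supplemented with 16 mg/liter 2,2'-bipyridyl to complex iron and induce iron uptake systems. Read-out: MIC.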

Escherichia coli [5] = assay: Antibacterial activity against Escherichia coli isolate 210737 after 18 hrs in presence of BPL by CLSI broth microdilution method; conditions: isolate 210737, 18 h; in short: as §1
Escherichia coli [6] = assay: Antibacterial activity against extended-spectrum beta-lactamase producing Escherichia coli isolate 212648 after 18 hrs in presence of BPL by CLSI broth microdilution method; conditions: isolate 212648, 18 h; in short: as §1
Escherichia coli [7] = assay: Antibacterial activity against extended-spectrum beta-lactamase producing Escherichia coli isolate 209285 after 18 hrs by CLSI broth microdilution method; conditions: isolate 209285, 18 h
Escherichia coli [8] = assay: Antibacterial activity against extended-spectrum beta-lactamase producing Escherichia coli isolate 209285 after 18 hrs in presence of BPL by CLSI broth microdilution method; conditions: isolate 209285, 18 h; in short: as §1
Escherichia coli [9] = assay: Antibacterial activity against extended-spectrum beta-lactamase producing Escherichia coli isolate 106342 after 18 hrs by CLSI broth microdilution method; conditions: isolate 106342, 18 h
Escherichia coli [10] = assay: Antibacterial activity against extended-spectrum beta-lactamase producing Escherichia coli isolate 106342 after 18 hrs in presence of BPL by CLSI broth microdilution method; conditions: isolate 106342, 18 h; in short: as §1
Escherichia coli [11] = assay: Selectivity index, ratio of MIC for against extended-spectrum beta-lactamase producing Escherichia coli isolate 106342 to MIC for extended-spectrum beta-lactamase producing Escherichia coli isolate 106342 in presence of BPL
Klebsiella pneumoniae [12] = assay: Antibacterial activity against KPC-2 producing Klebsiella pneumoniae isolate 212423 after 18 hrs by CLSI broth microdilution method; conditions: isolate 212423, 18 h
Klebsiella pneumoniae [13] = assay: Antibacterial activity against KPC-2 producing Klebsiella pneumoniae isolate 212423 after 18 hrs in presence of BPL by CLSI broth microdilution method; conditions: isolate 212423, 18 h; in short: as §1
Klebsiella pneumoniae [14] = assay: Antibacterial activity against KPC-2 producing Klebsiella pneumoniae isolate 209632 after 18 hrs by CLSI broth microdilution method; conditions: isolate 209632, 18 h
Klebsiella pneumoniae [15] = assay: Antibacterial activity against KPC-2 producing Klebsiella pneumoniae isolate 209632 after 18 hrs in presence of BPL by CLSI broth microdilution method; conditions: isolate 209632, 18 h; in short: as §1
Klebsiella pneumoniae [16] = assay: Antibacterial activity against KPC-2 producing Klebsiella pneumoniae isolate 209735 after 18 hrs by CLSI broth microdilution method; conditions: isolate 209735, 18 h
Klebsiella pneumoniae [17] = assay: Antibacterial activity against KPC-2 producing Klebsiella pneumoniae isolate 209735 after 18 hrs in presence of BPL by CLSI broth microdilution method; conditions: isolate 209735, 18 h; in short: as §1
Klebsiella pneumoniae [18] = assay: Antibacterial activity against KPC-2 producing Klebsiella pneumoniae isolate 212232 after 18 hrs by CLSI broth microdilution method; conditions: isolate 212232, 18 h
Klebsiella pneumoniae [19] = assay: Antibacterial activity against KPC-2 producing Klebsiella pneumoniae isolate 212232 after 18 hrs in presence of BPL by CLSI broth microdilution method; conditions: isolate 212232, 18 h; in short: as §1
Klebsiella pneumoniae [20] = assay: Antibacterial activity against KPC-2 producing Klebsiella pneumoniae isolate 212229 after 18 hrs by CLSI broth microdilution method; conditions: isolate 212229, 18 h
Klebsiella pneumoniae [21] = assay: Antibacterial activity against KPC-2 producing Klebsiella pneumoniae isolate 212229 after 18 hrs in presence of BPL by CLSI broth microdilution method; conditions: isolate 212229, 18 h; in short: as §1
Pseudomonas aeruginosa [22] = assay: Antibacterial activity against IMP-4 producing Pseudomonas aeruginosa isolate 212886 after 18 hrs by CLSI broth microdilution method; conditions: isolate 212886, 18 h
Pseudomonas aeruginosa [23] = assay: Antibacterial activity against IMP-4 producing Pseudomonas aeruginosa isolate 212886 after 18 hrs in presence of BPL by CLSI broth microdilution method; conditions: isolate 212886, 18 h; in short: as §1
Pseudomonas aeruginosa [24] = assay: Selectivity index, ratio of MIC for against IMP-4 producing Pseudomonas aeruginosa isolate 212886 to MIC for against IMP-4 producing Pseudomonas aeruginosa isolate 212886 in presence of BPL
Pseudomonas aeruginosa [25] = assay: Antibacterial activity against IMP-4 producing Pseudomonas aeruginosa isolate 209471 after 18 hrs by CLSI broth microdilution method; conditions: isolate 209471, 18 h
Pseudomonas aeruginosa [26] = assay: Antibacterial activity against IMP-4 producing Pseudomonas aeruginosa isolate 209471 after 18 hrs in presence of BPL by CLSI broth microdilution method; conditions: isolate 209471, 18 h; in short: as §1
Pseudomonas aeruginosa [27] = assay: Selectivity index, ratio of MIC for against IMP-4 producing Pseudomonas aeruginosa isolate 209471 to MIC for against IMP-4 producing Pseudomonas aeruginosa isolate 209471 in presence of BPL
Pseudomonas aeruginosa [28] = assay: Antibacterial activity against IMP-4 producing Pseudomonas aeruginosa isolate 208247 after 18 hrs by CLSI broth microdilution method; conditions: isolate 208247, 18 h
Pseudomonas aeruginosa [29] = assay: Antibacterial activity against IMP-4 producing Pseudomonas aeruginosa isolate 208247 after 18 hrs in presence of BPL by CLSI broth microdilution method; conditions: isolate 208247, 18 h; in short: as §1
Pseudomonas aeruginosa [30] = assay: Selectivity index, ratio of MIC for against IMP-4 producing Pseudomonas aeruginosa isolate 208247 to MIC for against IMP-4 producing Pseudomonas aeruginosa isolate 208247 in presence of BPL
Pseudomonas aeruginosa [31] = assay: Antibacterial activity against IMP-4 producing Pseudomonas aeruginosa isolate 209321 after 18 hrs by CLSI broth microdilution method; conditions: isolate 209321, 18 h
Pseudomonas aeruginosa [32] = assay: Antibacterial activity against IMP-4 producing Pseudomonas aeruginosa isolate 209321 after 18 hrs in presence of BPL by CLSI broth microdilution method; conditions: isolate 209321, 18 h; in short: as §1
Pseudomonas aeruginosa [33] = assay: Selectivity index, ratio of MIC for against IMP-4 producing Pseudomonas aeruginosa isolate 209321 to MIC for against IMP-4 producing Pseudomonas aeruginosa isolate 209321 in presence of BPL
Pseudomonas aeruginosa [34] = assay: Antibacterial activity against IMP-4 producing Pseudomonas aeruginosa isolate 207272 after 18 hrs by CLSI broth microdilution method; conditions: isolate 207272, 18 h
Pseudomonas aeruginosa [35] = assay: Antibacterial activity against IMP-4 producing Pseudomonas aeruginosa isolate 207272 after 18 hrs in presence of BPL by CLSI broth microdilution method; conditions: isolate 207272, 18 h; in short: as §1
Pseudomonas aeruginosa [36] = assay: Selectivity index, ratio of MIC for against IMP-4 producing Pseudomonas aeruginosa isolate 207272 to MIC for against IMP-4 producing Pseudomonas aeruginosa isolate 207272 in presence of BPL

C#CC1[C@H](NC(=O)/C(=N\OC(c2cc(=O)c(O)cn2O)C(C)C)c2csc(N)n2)C(=O)N1S(=O)(=O)O (stereo partly specified)
2: Selectivity Index (Pseudomonas aeruginosa [30])
64 µg/mL: MIC (Escherichia coli [9]) | MIC (Escherichia coli [10]) | MIC (Pseudomonas aeruginosa [28]) | MIC (Pseudomonas aeruginosa [31]) | MIC (Pseudomonas aeruginosa [32])
1 - 2: Selectivity Index (Pseudomonas aeruginosa [24]) | Selectivity Index (Pseudomonas aeruginosa [27]) | Selectivity Index (Pseudomonas aeruginosa [36])
1: Selectivity Index (Escherichia coli [11]) | Selectivity Index (Pseudomonas aeruginosa [33])
> 64 µg/mL: MIC (Escherichia coli [1]) | MIC (Escherichia coli [2]) | MIC (Escherichia coli [3]) | MIC (Escherichia coli [4]) | MIC (Escherichia coli [5]) | MIC (Escherichia coli [6]) | MIC (Escherichia coli [7]) | MIC (Escherichia coli [8]) | MIC (Klebsiella pneumoniae [12]) | MIC (Klebsiella pneumoniae [13]) | MIC (Klebsiella pneumoniae [14]) | MIC (Klebsiella pneumoniae [15]) | MIC (Klebsiella pneumoniae [16]) | MIC (Klebsiella pneumoniae [17]) | MIC (Klebsiella pneumoniae [18]) | MIC (Klebsiella pneumoniae [19]) | MIC (Klebsiella pneumoniae [20]) | MIC (Klebsiella pneumoniae [21]) | MIC (Pseudomonas aeruginosa [22]) | MIC (Pseudomonas aeruginosa [23]) | MIC (Pseudomonas aeruginosa [25]) | MIC (Pseudomonas aeruginosa [26]) | MIC (Pseudomonas aeruginosa [34]) | MIC (Pseudomonas aeruginosa [35])
32 µg/mL: MIC (Pseudomonas aeruginosa [29])
